# Only some compounds are listed: those with a hit (about 0.95% of all), similar ones and a draw of the others.
# ABCB1 inh = ABCB1 efflux pump inhibitors, primary screen, cell-based, multiplex, flow cytometry, ABCG2 counter-screen; 190,000 tested, 0.067% active; inhibition, % at 6.6 µM; CCRF-Adr cells, JC-1 efflux; ATP-dependent translocase ABCB1 (Homo sapiens), P08183; in the data active means inhibition above about 40%;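 further: 0% = vehicle and 100% = reference inhibitor; higher value means more JC-1 retained so stronger ABCB1 efflux block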
# p47phox inh = p47phox/p22phox peptide binding inhibitors, primary screen, biochemical, uHTS, NADPH oxidase regulatory subunit | fluorescence polarization, 2 h | inhibition, % at 24.7 µM | 220,000 tested, 0.53% active | AID 1274, 2008;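 active means inhibition above about 30%, limit read from the data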;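 further: 0% = p47phox with labelled peptide and 100% = labelled peptide alone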
# ABCG2 block = ABCG2 efflux pump inhibitors, primary screen, multiplex with ABCB1, IgMXP3 cells, flow cytometry; 190,000 tested, 0.1% active; inhibition, % at 6.6 µM; Broad substrate specificity ATP-binding cassette transporter ABCG2 (Homo sapiens), Q9UNQ0; JC-1 efflux;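 active means inhibition above 80%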;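 further: 0% = DMSO and 100% = nicardipine control wells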
# Target sequence (Q9UNQ0 whole entry, looked up): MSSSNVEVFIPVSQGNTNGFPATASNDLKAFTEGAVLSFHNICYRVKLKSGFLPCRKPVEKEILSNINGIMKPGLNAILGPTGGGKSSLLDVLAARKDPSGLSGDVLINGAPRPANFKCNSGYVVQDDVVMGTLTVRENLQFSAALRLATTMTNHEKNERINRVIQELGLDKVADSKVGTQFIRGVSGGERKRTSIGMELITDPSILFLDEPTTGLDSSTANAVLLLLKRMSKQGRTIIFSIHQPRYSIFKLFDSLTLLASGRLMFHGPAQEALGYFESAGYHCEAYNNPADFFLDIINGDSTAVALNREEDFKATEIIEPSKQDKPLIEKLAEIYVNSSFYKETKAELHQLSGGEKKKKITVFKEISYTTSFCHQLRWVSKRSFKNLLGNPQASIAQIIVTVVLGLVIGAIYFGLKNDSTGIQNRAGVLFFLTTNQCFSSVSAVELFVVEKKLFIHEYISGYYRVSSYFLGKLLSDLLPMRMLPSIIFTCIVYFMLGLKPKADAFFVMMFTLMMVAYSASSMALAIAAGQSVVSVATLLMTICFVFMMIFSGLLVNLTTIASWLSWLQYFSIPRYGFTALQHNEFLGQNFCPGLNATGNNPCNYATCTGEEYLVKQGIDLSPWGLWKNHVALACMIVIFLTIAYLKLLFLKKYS
#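 Assay system – ABCG2 IgMXP3 and barcoded ABCB1 CCRF-Adr cell mix · Input – 3 million cells/mL in well · Reagent – JC-1 fluorescent substrate · Compound – single test compound dose, 6.6 µM final · Timing – 10 min exposure at 25 °C with rotation, no wash · Detection – flow cytometry of retained JC-1 fluorescence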
# Furin inhibitor = human furin inhibitors, primary screen, biochemical, fluorescence intensity | P09958 | purified furin, fluorogenic substrate cleavage | inhibition, % at 20 µM or 30 µM | 220,000 tested, 0.061% active; in the data active means inhibition above about 25%
# HSV augment = enhancers of HSV replication in host cells, fold increase, host cell viability | 220,000 tested, 0.005% active | maximum fold increase | HSV replication augmentation in cells; in the data active means maximum fold increase above about 1.5; tested in PC3 cells
# Arbovirus anti = antivirals against arbovirus infection, primary screen, cell-based, full library, 10K replicate subset; arbovirus infection cell-based antiviral screen; inhibition, % at 10 µM; 200,000 tested, 0.37% active; AID 1251, 2008; in the data active means inhibition above about 30%
# * hit, by the source's call; i = inactive; u = inconclusive; x = not tested or not shown; + = active, no number.
SMILES,ABCB1 inh,p47phox inh,ABCG2 block,Furin inhibitor,HSV augment,Arbovirus anti
N#Cc1c(-c2cccnc2)c2c([nH]c1=S)CCCC2,0,33*,0,-16,i,-8
Cc1cccc(C)c1Nc1nnc(SC/C(O)=C(\C#N)c2nc3ccccc3[nH]2)s1,-8,-30,-22,-21,i,30*
Cc1ccc(S(=O)(=O)N2CCN(C(C)CC(=O)O)CC2)cc1 (stereo not drawn),1,4,4,-29,i,7
CCOC(=O)CC(=O)CSc1nc2c(sc(=S)n2-c2ccc(OCC)cc2)c(=O)[nH]1,-6,-3,-22,0,i,60*
COC(=O)c1cc(C(=O)OC)cc(N2C(=O)CC(NNC(=O)c3ccc(C)cc3)C2=O)c1 (stereo not drawn),-1,130*,4,-9,i,1
COc1cccc(C(=O)N2C(C(=O)O)CSC2c2ccccc2Cl)c1 (stereo not drawn),0,-11,9,-21,i,2
O=C(Nc1ccccc1)Nc1ccccc1-n1ccnc1,1,0,1,-26,i,13
CCCCN1C(=O)/C(=C/C=C2\SCCN2C)SC1=S,2,54*,8,-7,u,-15
Cc1ccc(-c2cc(Cc3ccc(F)cc3)c(=O)[nH]n2)cc1,x,-9,x,-22,i,x
COc1ccc(C(=O)Nc2c(C(C)(C)C)nn(C)c2C(C)(C)C)cc1,x,-9,x,-8,i,x
O=c1[nH]nc(-c2ccc(F)cc2)cc1Cc1ccc(F)cc1,x,37*,x,-15,i,x
CCN(CC)CCN1C(=O)C(=O)/C(=C(/O)c2c(C)[nH]c(C(=O)OC)c2C)C1c1ccc(C)o1 (stereo not drawn),x,-8,x,-15,i,x
O=C1CN(C(=O)/C=C/c2cccc(Cl)c2)c2ccccc2N1,1,-13,8,-6,i,-1
C#CCOCCOCCOCCNc1nc(N2CCN(C(=O)[C@H](CCCCN)n3cc([C@@H](N)CO)nn3)CC2)nc(N2CCN(C(=O)[C@H](Cc3cc4ccccc4[nH]3)n3cc([C@@H](N)Cc4ccc(O)cc4)nn3)CC2)n1,0,39*,1,-26,x,0
O=C(/C=C/c1ccc(Cl)c(Cl)c1)NC1=NCCS1,1,-12,6,-19,i,4
CCSc1nnc(C)c(=O)n1COC(=O)c1ccc(S(=O)(=O)N2CCCC2)cc1,0,-8,-5,-8,i,-3
O=C(O)c1ccc(N2C(=O)/C(=C/C=C/c3ccccc3)SC2=S)cc1,-1,-4,-1,-21,i,-2
CCOc1cc(/C=C2/SC(=S)NC2=O)ccc1OC(=O)c1ccco1,-1,-22,-2,7,4.6*,2
CCc1n[nH]c(=O)n1Cn1c(CC)n[nH]c1=O,-2,37*,-3,-17,i,12
CC1(C)CC(=O)N(Cc2ccccc2)C(=O)C1,0,-6,1,4,i,4
Cc1nn2c(-c3ccccc3)c(-c3ccccc3)nc2[nH]c1=O,0,-7,1,-19,i,32*
COc1cccc(C(=O)OCn2nnc3ccccc3c2=O)c1,0,-22,1,19,i,4
Cc1ccc(S(=O)(=O)O/N=C2\CCCc3ccccc32)cc1,0,46*,1,-26,i,-2
CCOc1ccc(-c2cc(CCCC(=O)NCc3ccco3)no2)cc1,-2,33*,0,-14,i,-18
CCC(=O)Nc1nc2ccccc2n1CCN1CCOCC1,0,38*,1,-24,x,5
SMILES,ABCB1 inh,p47phox inh,ABCG2 block,Furin inhibitor,HSV augment,Arbovirus anti
CCOCC(=O)Nc1ccccc1C(=O)N1CCOCC1,0,-5,4,-17,i,8
CN(C)c1nc(-c2ccccc2)cc(C(F)(F)F)c1C#N,0,-2,64,-1,i,-6
CCOC(=O)CNC(=O)C1CCCc2c1[nH]c1ccc(Cl)cc21 (stereo not drawn),1,-1,5,-23,i,4
O=C(NCCN1C(=O)S/C(=C/c2cccnc2)C1=O)C1CC(=O)N(Cc2ccccc2)C1 (stereo not drawn),0,14,2,-11,i,30*
CC1CC(C)CN(CC(=O)Nc2ccc3c(c2)OCCO3)C1 (stereo not drawn),0,32*,0,-16,i,-4
CC(C)(C(=O)c1cccnc1)c1cccnc1,x,x,x,x,i,x
COc1ccc(N=CC2=C(O)CC(C)(C)CC2=O)cc1,0,0,2,34*,i,-4
COc1ccc(SN=C2C(C)=CC(=O)C=C2C)cc1,0,38*,1,-39,i,0
COc1cccc(/C=N/NC(=O)CNC(=O)COc2ccccc2)c1O,x,82*,x,-11,i,x
O=C(Nc1cccc(C(=O)O)c1)/C(=C\c1ccccc1)NC(=O)c1cccc2ccccc12,1,122*,2,-15,i,0
CCOC(=O)C1=C(O)/C(=C/c2ccc(OCC(=O)O)c(OCC)c2)SC1=Nc1ccccc1,0,-47,0,-22,i,-1
O=C(CSCc1ccccc1)Nc1cccc(C(=O)Nc2ccccc2C(=O)O)c1,-1,-17,-3,-14,i,31*
CCOC(=O)c1c(NC(=O)CSc2nc3cccnc3n2C)sc(C(C)=O)c1C,3,-61,3,-25,i,6
Nc1ccc(C(=O)OCC(=O)Nc2cc([N+](=O)[O-])ccc2F)cc1,0,-3,33,0,i,10
Cc1ccc(N(C(=O)c2ccco2)C2C=CS(=O)(=O)C2)cc1 (stereo not drawn),0,-8,0,-15,i,0
C=CCOc1ccc(Br)cc1/C=C1/SC(=Nc2ccc(C(=O)O)cc2)NC1=O,-1,-96,-2,-3,i,32*
Cc1ccc(C#CC[N+](C)(C)CC#Cc2ccccc2)cc1,0,-2,0,-17,i,-3
CCc1nnc(NC(=O)CSc2nnc(CNc3cccc(Cl)c3)n2CC)s1,0,-5,2,-4,i,5
CO/N=C(\c1nonc1N)N1CCN(c2ccc(Cl)cc2[N+](=O)[O-])CC1,0,2,2,-7,x,-4
CNc1nc(CCN2C(=O)c3ccccc3C2=O)cs1,-2,-9,-1,-14,i,-3
C#CCOCCOCCOCCNc1nc(N2CCN(C(=O)[C@H](CCCCN)n3cc([C@@H](N)CC(C)C)nn3)CC2)nc(N2CCN(C(=O)[C@H](Cc3cc4ccccc4[nH]3)n3cc([C@@H](N)Cc4ccc(O)cc4)nn3)CC2)n1,0,x,2,-5,i,-8
COc1cc(CNC(=O)c2ccc(Cn3nc(C)c(Cl)c3C)o2)cc(OC)c1,2,-7,8,-23,i,-31
CCNC(=O)CN(c1ccc(CC)cc1)S(C)(=O)=O,0,-4,0,-19,i,46*

# Compound activity (PubChem)
